Here are results for 15 molecules from paper PMC6686180 (Biochemistry, 2018).

The target of assay [1] is T1, GGTase-I (Rattus norvegicus, UniProt P53610+Q04631). Briefly: Peptide prenylation assay. It is filed as biochemical. The following applies: GGTase-I 10 nM; for effect on GGTase-I activity with peptide substrate: 5 μM SmgGDS, dansyl-GCLVL, saturating GGPP (10 μM). Summed up:
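GGTase-I (10 nM) and 10 μM GGPP were incubated at 30°C with varied dansyl-GCLVL (RhoA CaaX peptide), with or without SmgGDS (5 μM final) or GDP/GTP (30 μM final). Prenylation-dependent fluorescence (ex 340/em 520 nm) was read every 40 s for 2 h. Initial slopes were converted to velocity, and kcat and KM came from Michaelis-Menten fits of V/E.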

The test system of assay [2] is SmgGDS. To be noted: cells, cited from earlier work.
Assay [3] addresses RhoA CaaX only peptide (5fam-GCLVL) (human). Briefly: fluorescence polarisation.
In assay [4] the target is RhoA 13mer (5-fam-…) (human). Description: fluorescence polarisation.
Assay [5] concerns the target biotinylated SmgGDS-607 (human) (UniProt P52306). Briefly: BLI.
The target is the same in assay [6]. Briefly: BLI. This is another data set of the same source.
The subject of assay [7] is GGTase-I. The following applies: cited from earlier work.
Assay [8] relates to FTase. To be noted: addition of GDP or GTPγS; cited from earlier work.
For assay [9], the target named is T1, GGTase-I. Briefly: Radiolabel prenylation assay: GGTase-I-catalyzed geranylgeranylation of RhoA. Format: biochemical. The following applies: for effect of nucleotide on initial rate of RhoA geranylgeranylation / effect of nucleotide on endpoint level of incorporated isoprenoid: 25 μM GTP or GDP, RhoA 1.3 μM, GGTase-I 5 nM, without SmgGDS; for effect of nucleotide on initial rate of RhoA geranylgeranylation: 3H-GGPP 9 μM; for effect of nucleotide on endpoint level of incorporated isoprenoid: incubation 2 hr.

In assay [10] the target is RhoA. To be noted: read-out: Kd of RhoA for GTPγS; with Mg^2+; cited from earlier work.
Assay [11] concerns RhoA. Description: Radiolabel prenylation assay of RhoA with SmgGDS-607. It is filed as biochemical, human.
The target of assay [12] is geranylgeranylated RhoA 13mer peptide (human). Description: fluorescence polarisation.
Assay [13] has as its target RhoA (human). Description: inhibition of radiolabel prenylation.
Assay [14] deals with T2, SmgGDS-558 (human, UniProt P52306-2 1-558).
T2 sequence (looked up): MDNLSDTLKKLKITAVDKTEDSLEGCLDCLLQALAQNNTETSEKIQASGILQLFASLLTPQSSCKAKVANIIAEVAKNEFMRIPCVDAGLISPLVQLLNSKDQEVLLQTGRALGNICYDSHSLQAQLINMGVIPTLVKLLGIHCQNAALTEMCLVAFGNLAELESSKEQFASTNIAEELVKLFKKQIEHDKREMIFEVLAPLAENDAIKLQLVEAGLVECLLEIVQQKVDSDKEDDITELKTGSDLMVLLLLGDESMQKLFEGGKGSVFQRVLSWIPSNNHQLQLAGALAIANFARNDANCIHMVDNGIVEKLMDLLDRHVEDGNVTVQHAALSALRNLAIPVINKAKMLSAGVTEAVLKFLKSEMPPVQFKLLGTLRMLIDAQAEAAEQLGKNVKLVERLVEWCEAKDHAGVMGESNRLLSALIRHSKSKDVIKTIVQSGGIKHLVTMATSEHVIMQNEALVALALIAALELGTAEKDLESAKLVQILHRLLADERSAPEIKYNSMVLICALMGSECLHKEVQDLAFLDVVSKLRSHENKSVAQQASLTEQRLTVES
Description: fluorescence polarisation.

[15] abbreviates: Buffer (no additive), GGPP 10 μM, 30°C, fluorescence.

Like-named read-outs stand apart in the source and are kept apart here. Ends that are not written are not given here. * marks the point of attachment. 5FAM = O=C1OC2(c3ccc(O)cc3Oc3cc(O)ccc32)c2ccc(C(=O)*)cc21

T1 sequence (P53610 whole entry, one chain of several): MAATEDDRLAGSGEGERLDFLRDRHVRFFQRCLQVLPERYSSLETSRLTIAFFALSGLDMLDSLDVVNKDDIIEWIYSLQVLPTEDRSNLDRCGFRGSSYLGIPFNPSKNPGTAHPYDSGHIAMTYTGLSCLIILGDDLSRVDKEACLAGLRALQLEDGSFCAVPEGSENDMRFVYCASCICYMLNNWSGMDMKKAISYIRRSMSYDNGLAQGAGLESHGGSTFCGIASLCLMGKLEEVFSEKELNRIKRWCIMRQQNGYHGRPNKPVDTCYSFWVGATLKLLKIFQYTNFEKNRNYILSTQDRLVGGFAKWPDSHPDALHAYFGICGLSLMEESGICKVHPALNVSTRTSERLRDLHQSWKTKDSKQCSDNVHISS

Regarding dansyl-GCLVL [dansyl GCLVL], in [1] (setting [15]), the Michaelis-Menten constant (Km) came out at 1.9 ± 0.8 µM and the turnover number (kcat) amounted to 0.046 ± 0.009 s⁻¹.
Turning to “RhoA G14V: constitutively active mutant, predominantly bound to GTP”, the “co-immunoprecipitation of SmgGDS” value in assay [2] is listed as “did not co-immunoprecipitate detectable amounts of SmgGDS”.
With “protein geranylgeranyltransferase I (from UniProt Q04631 1-377) (complex)”, the results for the Kd in assay [3] and in assay [4] were 2200 nM and 56 nM, respectively.
As for RhoA (natural protein), the equilibrium dissociation constant (Kd) in assay [5] stood at 249 nM; in assay [6] it was 77 nM.
As to `CC(C)=CCC/C(C)=C/CC/C(C)=C/CC/C(C)=C/COP(=O)(O)OP(=O)(O)O` [GGPP, geranylgeranyl pyrophosphate], the Michaelis constant (Km) in assay [7] (GGTase-I KM for GGPP) was 0.003 µM.
`Nc1nc2c(ncn2[C@@H]2O[C@H](COP(=O)(O)OP(=O)(O)O)[C@@H](O)[C@H]2O)c(=O)[nH]1` [GDP]: the “FTase activity for farnesylation of H-Ras” value in [8] is reported as “unaffected”. The “effect of GDP on GGTase-I activity for RhoA” value in assay [9] (20 μM GDP without SmgGDS-607, RhoA 3 μM, GGTase-I 10 nM, 3H-GGPP 1.8 μM, 4 min) is on record as “does not affect GGTase-I activity for RhoA”. Further, in assay [9], the “effect of nucleotide on initial rate of RhoA geranylgeranylation” value is “No difference was observed” and the “effect of nucleotide on endpoint level of incorporated isoprenoid” value was “no significant difference”.
`Nc1nc2c(ncn2[C@@H]2O[C@H](COP(=O)(O)OP(=O)(O)OP(O)(O)=S)[C@@H](O)[C@H]2O)c(=O)[nH]1` [GTPγS]: the dissociation constant Kd in assay [10] was 160 nM.
For `Nc1nc2c(ncn2[C@@H]2O[C@H](COP(=O)(O)OP(=O)(O)OP(=O)(O)O)[C@@H](O)[C@H]2O)c(=O)[nH]1` [GTP], in assay [9], the “effect of nucleotide on initial rate of RhoA geranylgeranylation” value is “No difference was observed” and the “effect of nucleotide on endpoint level of incorporated isoprenoid” value is “no significant difference”. For the same molecule, the “restoration of RhoA geranylgeranylation at saturating GTP” value in [11] (5 μM SmgGDS-607, versus level in absence of SmgGDS-607, RhoA 3 μM) was “do not restore RhoA geranylgeranylation to the level observed in the absence of SmgGDS-607”. Moreover, in assay [11] (in the presence of 5 μM SmgGDS-607, RhoA 3 μM, GGTase-I 10 nM, 3H-GGPP 1.8 μM, 4 min), the “concentration of GTP required to reach saturating RhoA geranylgeranylation” value is ~ 3 μM.
For “RhoA T19N: dominant negative mutant of RhoA, predominantly nucleotide-free in cells”, in assay [2] (versus wildtype RhoA), the “co-immunoprecipitation of SmgGDS-607” value is reported as “co-immunoprecipitates greater amounts of SmgGDS-607 than wildtype RhoA”.
Consider “SmgGDS-607 (from UniProt P52306-1 1-607) (natural protein)”, for which the results for the dissociation constant Kd in assay [12] and in assay [4] were above 16000 nM and 1900 nM, respectively.
As to dansyl-GCVLL, the kcat in assay [7] (peptide substrate dansyl-GCVLL) is 0.051 s⁻¹.

B1: SmgGDS-558: human SmgGDS 558-amino acid splice variant with 12 armadillo repeats (UniProt P52306–2) (protein)
chain: MDNLSDTLKKLKITAVDKTEDSLEGCLDCLLQALAQNNTETSEKIQASGILQLFASLLTPQSSCKAKVANIIAEVAKNEFMRIPCVDAGLISPLVQLLNSKDQEVLLQTGRALGNICYDSHSLQAQLINMGVIPTLVKLLGIHCQNAALTEMCLVAFGNLAELESSKEQFASTNIAEELVKLFKKQIEHDKREMIFEVLAPLAENDAIKLQLVEAGLVECLLEIVQQKVDSDKEDDITELKTGSDLMVLLLLGDESMQKLFEGGKGSVFQRVLSWIPSNNHQLQLAGALAIANFARNDANCIHMVDNGIVEKLMDLLDRHVEDGNVTVQHAALSALRNLAIPVINKAKMLSAGVTEAVLKFLKSEMPPVQFKLLGTLRMLIDAQAEAAEQLGKNVKLVERLVEWCEAKDHAGVMGESNRLLSALIRHSKSKDVIKTIVQSGGIKHLVTMATSEHVIMQNEALVALALIAALELGTAEKDLESAKLVQILHRLLADERSAPEIKYNSMVLICALMGSECLHKEVQDLAFLDVVSKLRSHENKSVAQQASLTEQRLTVES
modifications: left off: His6-tev, end not stated, state not stated
As to B1, the “effect on GGTase-I activity with peptide substrate” value in assay [1] is listed as “not significantly altered”.

B2: SmgGDS-607 (natural protein)
chain: MDNLSDTLKKLKITAVDKTEDSLEGCLDCLLQALAQNNTETSEKIQASGILQLFASLLTPQSSCKAKVANIIAEVAKNEFMRIPCVDAGLISPLVQLLNSKDQEVLLQTGRALGNICYDSHEGRSAVDQAGGAQIVIDHLRSLCSITDPANEKLLTVFCGMLMNYSNENDSLQAQLINMGVIPTLVKLLGIHCQNAALTEMCLVAFGNLAELESSKEQFASTNIAEELVKLFKKQIEHDKREMIFEVLAPLAENDAIKLQLVEAGLVECLLEIVQQKVDSDKEDDITELKTGSDLMVLLLLGDESMQKLFEGGKGSVFQRVLSWIPSNNHQLQLAGALAIANFARNDANCIHMVDNGIVEKLMDLLDRHVEDGNVTVQHAALSALRNLAIPVINKAKMLSAGVTEAVLKFLKSEMPPVQFKLLGTLRMLIDAQAEAAEQLGKNVKLVERLVEWCEAKDHAGVMGESNRLLSALIRHSKSKDVIKTIVQSGGIKHLVTMATSEHVIMQNEALVALALIAALELGTAEKDLESAKLVQILHRLLADERSAPEIKYNSMVLICALMGSECLHKEVQDLAFLDVVSKLRSHENKSVAQQASLTEQRLTVES
Turning to B2, the Ki in assay [13] amounted to 85 nM.

B3: SmgGDS-607: human SmgGDS 607-amino acid splice variant with one additional armadillo repeat (UniProt P52306–1) (protein)
chain: MDNLSDTLKKLKITAVDKTEDSLEGCLDCLLQALAQNNTETSEKIQASGILQLFASLLTPQSSCKAKVANIIAEVAKNEFMRIPCVDAGLISPLVQLLNSKDQEVLLQTGRALGNICYDSHEGRSAVDQAGGAQIVIDHLRSLCSITDPANEKLLTVFCGMLMNYSNENDSLQAQLINMGVIPTLVKLLGIHCQNAALTEMCLVAFGNLAELESSKEQFASTNIAEELVKLFKKQIEHDKREMIFEVLAPLAENDAIKLQLVEAGLVECLLEIVQQKVDSDKEDDITELKTGSDLMVLLLLGDESMQKLFEGGKGSVFQRVLSWIPSNNHQLQLAGALAIANFARNDANCIHMVDNGIVEKLMDLLDRHVEDGNVTVQHAALSALRNLAIPVINKAKMLSAGVTEAVLKFLKSEMPPVQFKLLGTLRMLIDAQAEAAEQLGKNVKLVERLVEWCEAKDHAGVMGESNRLLSALIRHSKSKDVIKTIVQSGGIKHLVTMATSEHVIMQNEALVALALIAALELGTAEKDLESAKLVQILHRLLADERSAPEIKYNSMVLICALMGSECLHKEVQDLAFLDVVSKLRSHENKSVAQQASLTEQRLTVES
modifications: left off: His6-tev, end not stated, state not stated
Regarding B3, in [11] (in vitro radiolabel incorporation assay), the “inhibition of RhoA prenylation catalyzed by GGTase-I (overall statement)” value is listed as “completely inhibits RhoA prenylation”. The “effect on GGTase-I activity with peptide substrate” value in assay [1] is given as “not significantly altered”.
Regarding 5FAM-GCLVL [RhoA CaaX only peptide (5fam-GCLVL)], in assay [14], the Kd was above 40000 nM.
